Test results: publication PMC3701955 (Bioorganic & medicinal chemistry, 2012)
Like-named read-outs stand apart in the source and are kept apart here.

Key:
[1] = type: in vivo; conditions: female Sprague–Dawley rats, iv; for Biodistribution of radioactivity in brain region, Amygdala / Biodistribution of radioactivity in brain region, Basal Hypothalamus / Biodistribution of radioactivity in brain region, Cerebellum / Biodistribution of radioactivity in brain region, Dorsal Striatum / Biodistribution of radioactivity in brain region, Remaining Brain / Biodistribution of radioactivity, Blood / Biodistribution of radioactivity, Heart / Biodistribution of radioactivity, Kidney / Biodistribution of radioactivity, Liver / Biodistribution of radioactivity, Lung / Biodistribution of radioactivity, Muscle / Biodistribution of radioactivity, Uterus / Biodistribution of radioactivity, Brain: mean ± SD; for Biodistribution of radioactivity, Brain: total brain
OTR and V1aR = experiment: Receptor autoradiography with the radioligand on prairie vole brain slices; type: binding; conditions: 70 pM radioligand
Summary of the method: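 Prairie vole brains were cut at 20 μm from prefrontal cortex through nucleus accumbens and ventral pallidum, stored at −80 °C, and thawed. Sections were dipped in 0.1% paraformaldehyde/PBS pH 7.4 and rinsed in 50 mM Tris pH 7.4. They were incubated 1 h with 70 pM radioiodinated test compound without competitor, then washed in 50 mM Tris + 2% MgCl2 pH 7.4, air-dried, and exposed to film 72 h. Six animals per study.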

OTR of the CNS = biological target: T1, OTR of the CNS (Rattus norvegicus, UniProt P70536); experiment: PET imaging of the brain using a rat model; type: in vivo, Sprague–Dawley rats; conditions: rats, 90 min ([18F]3) or 45 min ([11C]4) scan
T1 sequence (P70536 1-388): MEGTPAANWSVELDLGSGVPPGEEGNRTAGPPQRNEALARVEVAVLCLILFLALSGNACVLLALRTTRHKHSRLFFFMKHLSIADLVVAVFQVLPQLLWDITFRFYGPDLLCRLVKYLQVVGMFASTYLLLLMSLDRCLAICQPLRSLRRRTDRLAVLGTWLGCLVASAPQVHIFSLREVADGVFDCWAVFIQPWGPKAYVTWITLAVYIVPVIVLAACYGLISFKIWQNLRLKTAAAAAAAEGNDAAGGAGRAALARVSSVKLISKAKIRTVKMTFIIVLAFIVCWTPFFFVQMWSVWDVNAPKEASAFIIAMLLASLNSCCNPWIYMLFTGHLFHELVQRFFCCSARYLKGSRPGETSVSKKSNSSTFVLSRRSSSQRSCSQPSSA

CS(=O)(=O)N1CCC(Oc2ccc(CC(=O)N3CCC(N4C(=O)CCc5ccccc54)CC3)c(OC/C=C\[125I])c2)CC1 [[^125I]2, (Z)-1-(1-(2-(2-(3-[125I] Iodoallyloxy)-4-(1-(methylsulfonyl)piperidin-4-yloxy)phenyl)acetyl)piperidin-4-yl)-3,4-dihydroquinolin-2(1H)-one]
in vivo stability of the radiolabel (thyroid / bone uptake over time) [1]: broken down readily in vivo at the iodine position | Biodistribution of radioactivity in brain region, Amygdala ([1]; 15 min): 0.06 ± 0.01 %ID/g | Biodistribution of radioactivity in brain region, Basal Hypothalamus ([1]; 15 min): 0.04 ± 0.01 %ID/g | Biodistribution of radioactivity in brain region, Cerebellum ([1]; 15 min): 0.03 ± 0.01 %ID/g | Biodistribution of radioactivity in brain region, Dorsal Striatum ([1]; 15 min): 0.03 ± 0.01 %ID/g | Biodistribution of radioactivity in brain region, Remaining Brain ([1]; 15 min): 0.03 ± 0.01 %ID/g | Biodistribution of radioactivity, Blood ([1]; 15 min): 0.22 ± 0.14 %ID/g | Biodistribution of radioactivity, Heart ([1]; 15 min): 0.51 ± 0.41 %ID/g | Biodistribution of radioactivity, Kidney ([1]; 15 min): 0.38 ± 0.20 %ID/g | Biodistribution of radioactivity, Liver ([1]; 15 min): 2.12 ± 1.73 %ID/g | Biodistribution of radioactivity, Lung ([1]; 15 min): 1.79 ± 1.78 %ID/g | Biodistribution of radioactivity, Muscle ([1]; 15 min): 0.10 ± 0.09 %ID/g | Biodistribution of radioactivity, Uterus ([1]; 15 min): 0.22 ± 0.16 %ID/g | Biodistribution of radioactivity, Brain ([1]; 15 min): 0.02 ± 0.01 %ID/g | Biodistribution of radioactivity in brain region, Amygdala ([1]; 30 min): 0.08 ± 0.06 %ID/g | Biodistribution of radioactivity in brain region, Basal Hypothalamus ([1]; 30 min): 0.03 ± 0.01 %ID/g | Biodistribution of radioactivity in brain region, Cerebellum ([1]; 30 min): 0.03 ± 0.01 %ID/g | Biodistribution of radioactivity in brain region, Dorsal Striatum ([1]; 30 min): 0.03 ± 0.01 %ID/g | Biodistribution of radioactivity in brain region, Remaining Brain ([1]; 30 min): 0.02 ± 0.01 %ID/g | Biodistribution of radioactivity, Blood ([1]; 30 min): 0.23 ± 0.23 %ID/g | Biodistribution of radioactivity, Heart ([1]; 30 min): 0.39 ± 0.38 %ID/g | Biodistribution of radioactivity, Kidney ([1]; 30 min): 0.31 ± 0.27 %ID/g | Biodistribution of radioactivity, Liver ([1]; 30 min): 1.91 ± 1.88 %ID/g | Biodistribution of radioactivity, Lung ([1]; 30 min): 1.02 ± 1.13 %ID/g | Biodistribution of radioactivity, Muscle ([1]; 30 min): 0.09 ± 0.08 %ID/g | Biodistribution of radioactivity, Uterus ([1]; 30 min): 0.16 ± 0.16 %ID/g | Biodistribution of radioactivity, Brain ([1]; 30 min): 0.02 ± 0.01 %ID/g | Biodistribution of radioactivity in brain region, Amygdala ([1]; 60 min): 0.06 ± 0.01 %ID/g | Biodistribution of radioactivity in brain region, Basal Hypothalamus ([1]; 60 min): 0.03 ± 0.01 %ID/g | Biodistribution of radioactivity in brain region, Cerebellum ([1]; 60 min): 0.03 ± 0.01 %ID/g | Biodistribution of radioactivity in brain region, Dorsal Striatum ([1]; 60 min): 0.02 ± 0.01 %ID/g | Biodistribution of radioactivity in brain region, Remaining Brain ([1]; 60 min): 0.02 ± 0.01 %ID/g | Biodistribution of radioactivity, Heart ([1]; 60 min): 0.39 ± 0.12 %ID/g | Biodistribution of radioactivity, Kidney ([1]; 60 min): 0.46 ± 0.04 %ID/g | Biodistribution of radioactivity, Liver ([1]; 60 min): 3.01 ± 0.50 %ID/g | Biodistribution of radioactivity, Lung ([1]; 60 min): 0.66 ± 0.32 %ID/g | Biodistribution of radioactivity, Muscle ([1]; 60 min): 0.15 ± 0.03 %ID/g | Biodistribution of radioactivity, Uterus ([1]; 60 min): 0.31 ± 0.08 %ID/g | Biodistribution of radioactivity, Brain ([1]; 60 min): 0.02 ± 0.01 %ID/g | Biodistribution of radioactivity in brain region, Basal Hypothalamus ([1]; 120 min): 0.04 ± 0.01 %ID/g | Biodistribution of radioactivity in brain region, Cerebellum ([1]; 120 min): 0.03 ± 0.01 %ID/g | Biodistribution of radioactivity in brain region, Dorsal Striatum ([1]; 120 min): 0.02 ± 0.01 %ID/g | Biodistribution of radioactivity in brain region, Remaining Brain ([1]; 120 min): 0.02 ± 0.01 %ID/g | Biodistribution of radioactivity, Blood ([1]; 120 min): 0.31 ± 0.17 %ID/g | Biodistribution of radioactivity, Kidney ([1]; 120 min): 0.29 ± 0.15 %ID/g | Biodistribution of radioactivity, Liver ([1]; 120 min): 1.91 ± 1.02 %ID/g | Biodistribution of radioactivity, Lung ([1]; 120 min): 0.41 ± 0.27 %ID/g | Biodistribution of radioactivity, Muscle ([1]; 120 min): 0.10 ± 0.05 %ID/g | Biodistribution of radioactivity, Uterus ([1]; 120 min): 0.22 ± 0.13 %ID/g | Biodistribution of radioactivity, Brain ([1]; 120 min): 0.02 ± 0.01 %ID/g | autoradiographic binding to brain regions (OTR and V1aR): bind to receptors in the NAcc and VP

1-(4-(3,4-Dihydroquinolin-1(2H)-yl)piperidin-1-yl)-2-(2-(2-[^18F]fluoroethoxy)-4-((1-(methylsulfonyl)piperidin-4-yl)oxy)phenyl)ethanone [[^18F]3]
in vivo stability of the radiolabel (thyroid / bone uptake over time) [1]: appeared to remain intact | Biodistribution of radioactivity, Liver ([1]; 15 min): 1.81 ± 0.36 %ID/g | Biodistribution of radioactivity, Liver ([1]; 30 min): 1.41 ± 0.17 %ID/g | Biodistribution of radioactivity, Liver ([1]; 60 min): 0.98 ± 0.44 %ID/g | Biodistribution of radioactivity, Liver ([1]; 120 min): 1.18 ± 0.18 %ID/g | viability for in vivo PET imaging of brain OTR (OTR of the CNS): not viable for in vivo PET imaging of the OTR of the CNS

CS(=O)(=O)N1CCC(Oc2ccc(CC(=O)N3CCC(N4C(=O)CCc5ccccc54)CC3)c(OC/C=C/[125I])c2)CC1 [[^125I]1, (E)-1-(1-(2-(2-(3-[125I]Iodoallyloxy)-4-(1-(methylsulfonyl)piperidin-4-yloxy)phenyl)acetyl)piperidin-4-yl)-3,4-dihy droquinolin-2(1H)-one]
in vivo stability of the radiolabel (thyroid / bone uptake over time) [1]: broken down readily in vivo at the iodine position | Biodistribution of radioactivity in brain region, Amygdala ([1]; 15 min): 0.09 ± 0.02 %ID/g | Biodistribution of radioactivity in brain region, Basal Hypothalamus ([1]; 15 min): 0.08 ± 0.01 %ID/g | Biodistribution of radioactivity in brain region, Cerebellum ([1]; 15 min): 0.08 ± 0.01 %ID/g | Biodistribution of radioactivity in brain region, Remaining Brain ([1]; 15 min): 0.07 ± 0.01 %ID/g | Biodistribution of radioactivity, Blood ([1]; 15 min): 0.58 ± 0.51 %ID/g | Biodistribution of radioactivity, Heart ([1]; 15 min): 0.82 ± 0.70 %ID/g | Biodistribution of radioactivity, Kidney ([1]; 15 min): 0.96 ± 0.84 %ID/g | Biodistribution of radioactivity, Liver ([1]; 15 min): 5.67 ± 5.08 %ID/g | Biodistribution of radioactivity, Lung ([1]; 15 min): 1.86 ± 1.60 %ID/g | Biodistribution of radioactivity, Muscle ([1]; 15 min): 0.28 ± 0.24 %ID/g | Biodistribution of radioactivity, Uterus ([1]; 15 min): 0.43 ± 0.38 %ID/g | Biodistribution of radioactivity in brain region, Amygdala ([1]; 30 min): 0.07 ± 0.03 %ID/g | Biodistribution of radioactivity in brain region, Basal Hypothalamus ([1]; 30 min): 0.06 ± 0.01 %ID/g | Biodistribution of radioactivity, Blood ([1]; 30 min): 0.58 ± 0.07 %ID/g | Biodistribution of radioactivity, Heart ([1]; 30 min): 0.61 ± 0.18 %ID/g | Biodistribution of radioactivity, Kidney ([1]; 30 min): 0.75 ± 0.07 %ID/g | Biodistribution of radioactivity, Liver ([1]; 30 min): 3.90 ± 0.15 %ID/g | Biodistribution of radioactivity, Lung ([1]; 30 min): 1.41 ± 0.72 %ID/g | Biodistribution of radioactivity, Muscle ([1]; 30 min): 0.26 ± 0.02 %ID/g | Biodistribution of radioactivity, Uterus ([1]; 30 min): 0.41 ± 0.07 %ID/g | Biodistribution of radioactivity in brain region, Amygdala ([1]; 60 min): 0.09 ± 0.02 %ID/g | Biodistribution of radioactivity in brain region, Basal Hypothalamus ([1]; 60 min): 0.06 ± 0.01 %ID/g | Biodistribution of radioactivity in brain region, Dorsal Striatum ([1]; 60 min): 0.04 ± 0.01 %ID/g | Biodistribution of radioactivity, Blood ([1]; 60 min): 0.55 ± 0.27 %ID/g | Biodistribution of radioactivity, Heart ([1]; 60 min): 0.54 ± 0.28 %ID/g | Biodistribution of radioactivity, Kidney ([1]; 60 min): 0.69 ± 0.30 %ID/g | Biodistribution of radioactivity, Liver ([1]; 60 min): 3.09 ± 1.34 %ID/g | Biodistribution of radioactivity, Lung ([1]; 60 min): 1.45 ± 1.04 %ID/g | Biodistribution of radioactivity, Muscle ([1]; 60 min): 0.23 ± 0.11 %ID/g | Biodistribution of radioactivity, Uterus ([1]; 60 min): 0.45 ± 0.23 %ID/g | Biodistribution of radioactivity, Brain ([1]; 60 min): 0.04 ± 0.02 %ID/g | Biodistribution of radioactivity in brain region, Amygdala ([1]; 120 min): 0.06 ± 0.01 %ID/g | Biodistribution of radioactivity in brain region, Cerebellum ([1]; 120 min): 0.03 ± 0.01 %ID/g | Biodistribution of radioactivity in brain region, Dorsal Striatum ([1]; 120 min): 0.03 ± 0.01 %ID/g | Biodistribution of radioactivity in brain region, Remaining Brain ([1]; 120 min): 0.03 ± 0.01 %ID/g | Biodistribution of radioactivity, Blood ([1]; 120 min): 0.38 ± 0.14 %ID/g | Biodistribution of radioactivity, Heart ([1]; 120 min): 0.38 ± 0.06 %ID/g | Biodistribution of radioactivity, Kidney ([1]; 120 min): 0.42 ± 0.10 %ID/g | Biodistribution of radioactivity, Liver ([1]; 120 min): 1.81 ± 0.30 %ID/g | Biodistribution of radioactivity, Muscle ([1]; 120 min): 0.14 ± 0.03 %ID/g | Biodistribution of radioactivity, Uterus ([1]; 120 min): 0.30 ± 0.10 %ID/g | Biodistribution of radioactivity, Brain ([1]; 120 min): 0.02 ± 0.01 %ID/g | autoradiographic binding to brain regions (OTR and V1aR): bind to receptors in the NAcc and VP

CS(=O)(=O)N1CCC(Oc2ccc(CC(=O)N3CCC(N4C(=O)CCc5ccccc54)CC3)c(O[11CH3])c2)CC1 [[^11C]4, 1-(1-(2-(2-[^11C]methoxy-4-((1-(methylsulfonyl)piperidin-4-yl)oxy)phenyl)acetyl)piperidin-4-yl)-3,4-dihydroquin olin-2(1H)-one]
viability for in vivo PET imaging of brain OTR (OTR of the CNS): not viable for in vivo PET imaging of the OTR of the CNS
